# CHO parental Ca – counter-screen: ATP calcium response change in parental CHO cells. parental CHO-K1, ATP-induced calcium, Fluo-8 fluorescence. inhibition, % at 5.6 µM. hit rate 0.63% among 330,000;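 active = inhibition above that plate's mean sample inhibition plus 3 SD, cut at about 26% in these data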;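 note: 0% = ATP-challenged DMSO wells and 100% = DMSO wells without ATP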
#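 Material: parental CHO cells / Compound: single nominal dose of 5.6 µM per compound / Signal: Fluo-8 fluorescence / Replicates: singlicate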
# GPR7 antagonist – antagonists of human GPR7 (neuropeptides B/W receptor 1); hit rate 1.1% among 290,000; AID 1861; inhibition, % at 4.4 µM; GPR7-expressing cells, fluorescence antagonist assay; in the data active = inhibition above about 16%, passing the limit was not always enough;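 note: cells stimulated with the agonist NPW; 0% = agonist with vehicle and 100% = vehicle without agonist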
# TAAR1 antag – antagonists of human TAAR1. CHO RD-HGA16 TAAR1, Fluo-8 calcium fluorescence, antagonist. hit rate 1.5% among 360,000. inhibition, % at 3 µM. AID 624466. Q96RJ0;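 active = inhibition above a per-plate cutoff, the mean inhibition of test compounds on that plate plus 3 SD, cut at about 49% in these data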;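 note: 0% = DMSO plus EC80 beta-PEA response and 100% = DMSO alone without agonist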
#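 Test system: hTAAR1-expressing CHO RD-HGA16 cells, Gα16-coupled; Probe or stimulus: EC80 β-phenethylamine stimulus; Compound dosing: single nominal final test compound concentration of 3 µM; Timing: 140 s kinetic read after compound, 140 s after agonist; Signal: Fluo-8 calcium-sensitive fluorescence; Measure: % inhibition of agonist calcium response; Controls: DMSO and EC80 PEA controls.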
# OX1R antag-1 – blocks the human orexin 1 receptor | O43613 | CHO/OX1R cells, Fluo-8 calcium fluorescence, orexin A | inhibition, % at 5 µM | hit rate 0.43% among 330,000;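 active = inhibition above its plate's threshold, mean inhibition of all tested compounds on the plate plus 3 SD, cut at about 37% in these data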;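 note: 0% = orexin A challenge wells and 100% = SB-334867-A antagonist wells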
# Target sequence (O43613 whole entry, looked up): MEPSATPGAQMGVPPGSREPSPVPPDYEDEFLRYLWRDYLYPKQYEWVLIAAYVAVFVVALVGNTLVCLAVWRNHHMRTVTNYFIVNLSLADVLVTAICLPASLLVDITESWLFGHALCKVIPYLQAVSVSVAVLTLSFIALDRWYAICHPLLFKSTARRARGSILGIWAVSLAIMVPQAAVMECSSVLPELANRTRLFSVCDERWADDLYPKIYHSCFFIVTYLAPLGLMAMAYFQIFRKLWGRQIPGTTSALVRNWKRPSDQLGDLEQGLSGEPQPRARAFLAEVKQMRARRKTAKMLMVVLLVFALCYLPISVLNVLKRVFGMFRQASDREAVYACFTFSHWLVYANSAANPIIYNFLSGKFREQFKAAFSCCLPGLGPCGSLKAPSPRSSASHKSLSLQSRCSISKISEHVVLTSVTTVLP
# TAAR1 ag – agonists of human TAAR1; CHO RD-HGA16 TAAR1, Fluo-8 calcium fluorescence; vehicle wells 0%, saturating PEA agonist 100%; activation, % at 3 µM; hit rate 0.99% among 360,000; AID 624467;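 active = activation above the mean activation of all test compounds in the run plus 3 SD, cut at about 38% in these data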
#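 Signal – calcium-sensitive Fluo-8 signal, excitation 470-495, emission 515-575 nm · System – RD-HGA16 (CHO) cells co-expressing Gα16 and hTAAR1 · Incubation – 17-24 h seeding, 75 min 37 °C dye, 30 min RT · Compound dosing – 3 µM single concentration · Repeats – no replicates (n 1)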
# OX1R antag-2 – OX1R (human) antagonism; OX1R-expressing cells, FRET antagonist read-out; inhibition, % at 6.6 µM; hit rate 1.8% among 330,000; AID 485270; in the data active = inhibition mostly above about 38%, no sharp cut-off; inactive = mostly below about 40%;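 note: 0% = agonist challenge alone and 100% = reference antagonist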
# TAAR1 nonsel count – nonselective antagonist in TAAR1 antagonist counter-screen. AID 651780. inhibition, % at 3 µM. shares compounds with TAAR1 antag. hit rate 77% among 2,400. counterscreen cell line, calcium fluorescence, antagonist mode; in the data active = inhibition above about 22%;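 note: CHO-Ga16 host cells stimulated with ATP at an EC80 level; 0% = agonist EC80 plus vehicle and 100% = vehicle without agonist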
# TAAR1 antag conf – confirmation of human TAAR1 antagonists. AID 651785. shares compounds with TAAR1 antag. TAAR1-expressing cells, fluorescence antagonist read-out. inhibition, % at 3 µM. hit rate 40% among 2,400; in the data active = inhibition above about 49%;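 note: CHO-Ga16 host cells challenged with agonist PEA near its EC80; 0% = agonist at EC80 plus vehicle and 100% = vehicle with no agonist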
# Ga16 ag counter – nonselective Ga16 agonism, counter-screen | activation, % at 3 µM | hit rate 18% among 2,400 | Ga16-expressing cells, calcium fluorescence, agonist counterscreen | AID 651953 | shares compounds with TAAR1 antag; in the data active = activation above about 12%;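 note: 0% = vehicle wells and 100% = saturating stimulus response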
# TAAR1 ag counter – counter-screen for human TAAR1 antagonists: TAAR1 agonists. shares compounds with TAAR1 antag. hTAAR1 cell line, fluorescence activation, agonist mode. activation, % at 3 µM. hit rate 2% among 2,400; in the data active = activation above about 37%;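 note: CHO cells stably expressing TAAR1 with calcium dye readout; 0% = DMSO vehicle and 100% = full agonist response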
# Numbers without * were called inactive; x = no result shown. The list is not random: actives were taken first. Their share in the collection is about 4.6%.
SMILES,CHO parental Ca,GPR7 antagonist,TAAR1 antag,OX1R antag-1,TAAR1 ag,OX1R antag-2,TAAR1 nonsel count,TAAR1 antag conf,Ga16 ag counter,TAAR1 ag counter
O=c1cc(-c2ccccc2)[nH]n2cnnc12,-1,1,3,-8,2,19,x,x,x,x
C[C@H](CO)N1C[C@H](C)[C@@H](CN(C)Cc2ccccc2)Oc2c(NC(=O)Cc3ccccc3)cccc2C1=O,-11,x,68*,-15,22,11,26*,44,8,15
COc1ccc(CN(Cc2ccccn2)C(=O)CN2C(=O)C(C)Oc3ccccc32)cc1 (stereo not given),-11,-9,52*,-14,15,28,29*,49*,11,12
O=C(CSc1nnc(C2CC2)n1C1CC1)N1CCN(c2ccc(O)cc2)CC1,x,x,1,x,2,x,x,x,x,x
CC12CCC3C(CCC4CC(O)CCC43C)C1CC(O)C2 (stereo not given),x,x,79*,x,20,x,35*,56*,12*,10
O=C(COC(=O)COc1ccccc1F)NCc1ccco1,8,x,-11,23,4,5,x,x,x,x
Cc1ccc(-c2[nH]ncc2/C=N/n2c(COc3ccccc3)nc3ccccc3c2=O)cc1,-14,0,66*,-4,10,27,33*,53*,7,7
COc1cc(C(=O)NCCOc2cccc3cccnc23)cc(OC)c1OC,2,-13,74*,-18,20,18,34*,55*,11,12
Cc1ccccc1N(C(=O)c1snc(C(N)=O)c1N)C(C(=O)NCc1ccccc1)c1ccc(O)cc1 (stereo not given),-14,1,64*,1,27,20,30*,54*,10,13
CCOC(=O)c1cnc(-n2nc(C)cc2C)nc1NC,-4,-11,-4,-11,18,7,x,x,x,x
CCOC(=O)C(NCc1ccc2c(c1)OCO2)(NC(=O)CC)C(F)(F)F (stereo not given),-22,-6,-8,-19,4,1,x,x,x,x
O=[N+]([O-])c1ccccc1N/N=C/c1c[nH]c2ccccc12,-7,-10,1,3,-2,50,x,x,x,x
Cc1sc2ncnc(N3CCC(C(=O)N(C)CC(=O)Nc4cccc(F)c4)CC3)c2c1C,x,x,68*,x,18,x,32*,55*,13*,12
O=C(CCN1C(=O)/C(=C\c2ccccc2Cl)SC1=S)Nc1cccnc1,-7,-24,50*,-19,12,41,48*,69*,18*,23
C[C@@H]1CC=C[C@@H]2[C@H]1C(=O)N(Cc1ccccc1)[C@H]2c1ccccc1Br,-29,x,70*,-5,4,19,21,39,6,11
Cc1ccccc1C(=O)N1CCN(c2ccc(NC(=O)c3ccc4c(c3)OCCO4)cc2)CC1,12,24,77*,6,19,27,43*,56*,17*,16
Cc1ccc(C(C)C)c(OCCCn2ccnc2C)c1,-19,-13,-12,-9,4,0,x,x,x,x
C/C(=N\Nc1cccc2cccnc12)c1ccccc1O,-17,-3,4,-18,11,35,x,x,x,x
COc1cccc(/C=C2\SC(=S)N(CCCC(=O)N3CCCCC3CCO)C2=O)c1 (stereo not given),-39,-18,55*,-31,7,1,29*,28,12*,7
Oc1c(N=NC(=S)Nc2ccccc2F)c2ccccc2n1Cc1ccccc1F,-1,-10,54*,-19,7,42,-2,30,5,4
Fc1cccc(-c2c(-c3ccccc3)ncc3cc(F)ccc23)c1,-31,x,72*,-25,23,6,11,23,7,12
CNC(=O)CC1C(=O)N(Cc2ccccc2)C(=S)N1NC(=O)c1cccc(F)c1 (stereo not given),-10,21,21,-4,10,32,x,x,x,x
CC(=O)c1c(C)[nH]c(C(=O)COC(=O)CN(C)S(=O)(=O)c2ccc(Cl)cc2)c1C,-7,-10,53*,-15,23,27,40*,42,18*,11
N#Cc1c(N)[nH]c2ccc(Sc3ccccc3)cc12,x,x,54*,x,25,x,28*,41,12*,24
CC(C)COc1ccc(C(=O)N/N=C/c2ccoc2)cc1,2,-11,62*,-21,-1,44,13,37,8,10
SMILES,CHO parental Ca,GPR7 antagonist,TAAR1 antag,OX1R antag-1,TAAR1 ag,OX1R antag-2,TAAR1 nonsel count,TAAR1 antag conf,Ga16 ag counter,TAAR1 ag counter
CN(C)S(=O)(=O)c1cccc(-c2nn(-c3ccccc3)cc2/C=C2\SC(=S)NC2=O)c1,8,-7,68*,14,3,19,59*,56*,8,0
Cc1cc(=O)[nH]c(SCC(=O)Nc2ccc3c(c2)CCC3)c1C#N,-12,x,-9,0,18,29,x,x,x,x
C=C(C)C(=O)OCC(O)COc1ccc(C(C)(C)c2ccc(OCC(O)COC(=O)C(=C)C)cc2)cc1 (stereo not given),57*,x,92*,25,15,20,55*,70*,19*,27
O=C(Cc1ccc(Br)cc1)Nc1ccccc1Sc1ccccc1,-29,-2,58*,-16,8,13,5,27,9,9
c1ccc(Oc2nnc(-c3cccs3)c3ccccc23)cc1,20,-7,4,-16,0,13,x,x,x,x
O=C1CCC[C@@H]2[C@@H](Cc3ccccc3)[C@H](N3CCN(c4ccccc4)CC3)C[C@@H]3CCN1[C@@H]32,x,x,-12,x,3,x,x,x,x,x
Cc1ccc(CC(=O)OCC(=O)c2ccc[nH]2)cc1C,-1,x,2,-26,0,9,x,x,x,x
CCCCCn1nc(C(=O)N(CC)c2c(N)n(CCCC)c(=O)[nH]c2=O)c2ccccc2c1=O,-12,x,0,-8,2,4,x,x,x,x
CN1CCN(c2ncnc3c2[nH]c2ccc(F)cc23)CC1,-11,-9,10,-15,10,8,x,x,x,x
COCCNc1nc(Nc2ccc(F)cc2)c2sccc2n1,x,x,19,x,3,x,x,x,x,x

# Source: PubChem BioAssay (The Scripps Research Institute Molecular Screening Center)
